Measured values taken from ChEMBL document CHEMBL4190280, “Topological pattern for the search of new active drugs against methicillin resistant Staphylococcus aureus” (2017).
Converted amounts (≈) assume the structure as drawn.

Key:
Staphylococcus aureus [1] = assay: Antibacterial activity against methicillin-resistant Staphylococcus aureus subsp. aureus Rosenbach 1884; type: functional
Summary of the method: (§1)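 In vitro testing against MRSA by standard techniques, following the Spanish Society of Clinical Microbiology and Infectious Diseases (SEIMC) recommended protocol. MIC and MBC were determined, with concentrations compared in double (twofold) dilution steps.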

Staphylococcus aureus [2] = assay: Bactericidal activity against methicillin-resistant Staphylococcus aureus subsp. aureus Rosenbach 1884; type: functional; summary of the method: as §1

Row | Compound | MIC (Staphylococcus aureus [1]) [µg/mL] | MBC (Staphylococcus aureus [2]) [µg/mL]
1 | O=C(O)c1cn(C2CC2)c2cc(Cl)c(F)cc2c1=O | 32 (≈ 114 µM) | 512 (≈ 1820 µM)
2 | O=C(O)c1cn(C2CC2)c2cc(F)c(F)cc2c1=O | 64 (≈ 241 µM) | > 512
3 | COc1cc2c(cc1OC)CN(c1cc3c(cc1F)c(=O)c(C(=O)O)cn3C1CC1)CC2 | 1 (≈ 2.28 µM) | 128 (≈ 292 µM)
4 | CN(Cc1cccc2ccccc12)c1cc2c(cc1F)c(=O)c(C(=O)O)cn2C1CC1 | 1 (≈ 2.4 µM) | 128 (≈ 307 µM)
5 | Cc1nccn1-c1cc2c(cc1F)c(=O)c(C(=O)O)cn2C1CC1 | 32 (≈ 97.8 µM) | > 512
6 | O=C(O)c1cn(C2CC2)c2cc(N3CCNCC3)c(F)cc2c1=O [CIPROFLOXACIN] | 0.5 (≈ 1.51 µM) | 256 (≈ 773 µM)
7 | CC1(C)[C@H](C(=O)O[C@H](C#N)c2cccc(Oc3ccccc3)c2)[C@@H]1/C=C(\Cl)C(F)(F)F [GAMMA-CYHALOTHRIN] | > 512 | > 512
8 | Nc1nnc(-c2cccc(Cl)c2Cl)c(N)n1 [LAMOTRIGINE] | > 512 | > 512
9 | CO[C@@]12[C@H](COC(N)=O)C3=C(C(=O)C(C)=C(N)C3=O)N1C[C@@H]1N[C@@H]12 [MITOMYCIN] | 0.5 (≈ 1.5 µM) | 4 (≈ 12 µM)
